Screens from PubChem BioAssay.
CAL PDZ FP-1 = untagged CAL PDZ binding inhibitors, primary screen, biochemical, fluorescence polarization, HTS. Golgi-associated PDZ and coiled-coil motif-containing protein (Homo sapiens), Q9HD26. purified CAL PDZ, TMR-peptide fluorescence polarization, 1 h. inhibition, % at 24.9 µM. 300,000 compounds, 0.92% hits. AID 602252, 2012;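 active = mean inhibition of at least 30% with at least half of replicates also reaching 30%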
Statin myotox sup = suppressors of statin myotoxicity in C2C12 myotubes, primary screen, cell-based, single point, plate reader. C2C12 myotubes + simvastatin, ATP luminescence, 48 h; scaled: DMSO 0, geranylgeraniol control 100. rescue of ATP level, % at 7.49 µM. 330,000 compounds, 0.78% hits;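 active = mean ATP rescue above about 67%, or every replicate alone reaching that limit, limit read from the data, passing the limit was not always enough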;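 note: myotubes were challenged with 10 µM simvastatin during compound exposure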
CAL PDZ FP-2 = CAL PDZ peptide-binding inhibitors, primary screen, biochemical, fluorescence polarization, Cer-tagged CAL PDZ, HTS | AID 504414, 2011 | Golgi-associated PDZ and coiled-coil motif-containing protein (Homo sapiens), Q9HD26 | purified CAL PDZ, TMR-peptide fluorescence polarization, 1 h | inhibition, % at 20 µM | 330,000 compounds, 0.02% hits;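 active = highest replicate inhibition of at least 40%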
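System: tagged CAL PDZ domain. Schedule: 1 h room-temperature incubation prior to read. Signal: fluorescence polarization (mP). Measure: percent inhibition from loss of millipolarization.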
CDK5 inh = inhibitors of human CDK5/p35 kinase, primary screen, biochemical, single concentration; Cyclin-dependent kinase 5 (Homo sapiens) + Cyclin-dependent kinase 5 activator 1 (Homo …; Recombinant CDK5/p35, ADP-Glo luminescence, 60 min; inhibition, % at 10 µM; 330,000 compounds, 0.01% hits; AID 488839, 2010;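 active = highest replicate inhibition of at least 50% and at least 75% of replicates reaching 50%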
dFosB act-1 = activators of delta FosB homodimer, primary screen, biochemical, fluorescence polarization, TAMRA-CDK5 oligo, single point; purified delta FosB; percent of positive-control signal above neutral wells; 340,000 compounds, 0.99% hits; Protein FosB (Mus musculus), P13346; activation, % at 25 µM;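 active = mean activation above about 17%, with every replicate also reaching it, limit read from the data, passing the limit was not always enough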
Target sequence (P13346 whole entry, looked up): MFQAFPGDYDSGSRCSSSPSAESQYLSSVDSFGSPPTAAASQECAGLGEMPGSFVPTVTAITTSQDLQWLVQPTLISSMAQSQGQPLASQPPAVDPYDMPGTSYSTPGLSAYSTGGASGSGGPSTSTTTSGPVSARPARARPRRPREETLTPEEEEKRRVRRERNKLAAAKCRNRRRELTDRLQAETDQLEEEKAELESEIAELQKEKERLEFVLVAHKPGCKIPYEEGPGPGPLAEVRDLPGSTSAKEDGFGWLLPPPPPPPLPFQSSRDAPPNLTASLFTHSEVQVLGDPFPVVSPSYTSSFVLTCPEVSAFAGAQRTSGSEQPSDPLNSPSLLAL
S100A4 inh HTS = inhibitors of S100A4-myosin IIA peptide binding, primary screen, biochemical, fluorescence polarization, TAMRA-MyoIIA peptide | Protein S100-A4 (Homo sapiens), P26447 | inhibition, % at 10.7 µM | 360,000 compounds, 0.14% hits | AID 652163, 2013;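 active = mean inhibition of at least 70% across replicates, with every replicate also reaching that level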
Target sequence (P26447 whole entry, looked up): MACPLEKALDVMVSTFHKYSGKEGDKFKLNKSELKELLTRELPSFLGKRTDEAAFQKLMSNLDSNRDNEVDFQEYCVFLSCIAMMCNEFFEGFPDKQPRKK
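Material: S100A4 monomer protein | Medium: HEPES pH 7.2 with CaCl2, KCl, NaCl, DTT, Triton | Reagent: Labelled myosin peptide probe, 5 nM | Doses: One dose per compound | Times: 5 min incubation before reading | Benchmarks: Neutral control DMSO, positive control TFP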
dFosB act-2 = activators of mouse delta FosB DNA binding, confirmation, biochemical, fluorescence polarization, TAMRA-CDK5 oligo, cherry-picked samples | shares compounds with dFosB act-1 | 2,400 tested, under 10 active | purified delta FosB; normalised: neutral wells 0, positive control 100 | AID 588690, 2011 | activation, % at 24.9 µM;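 active = highest replicate activation at or above 34% and every replicate reaching that threshold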;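 note: higher polarization means more probe DNA bound by delta FosB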
A number is an active result; n = inactive; u = inconclusive; x = not tested or not shown. An excerpt weighted towards active compounds, which were near 2% of everything screened.

SMILES	CAL PDZ FP-1	Statin myotox sup	CAL PDZ FP-2	CDK5 inh	dFosB act-1	S100A4 inh HTS	dFosB act-2
CCS(=O)(=O)c1ccc(-c2csc(-c3ccccc3Cl)n2)c(Cl)c1Cl	n	n	n	n	n	x	x
O=C1Nc2c(Br)cc(Br)c3cccc1c23	n	x	n	n	89.6	n	n
Cc1cc2cc(CNC(=O)c3ccc(S(=O)(=O)N4CCCCC4)cc3)ccc2n1C	x	n	n	n	33.0	n	n
Cc1nn2c(COc3ccc(NC(=O)c4ccccc4Cl)cc3)nnc2c2ccccc12	n	n	n	n	25.5	x	n
CC(=O)c1cccc(NC(=O)Cc2coc3cc4c(cc23)CCC4)c1	n	n	n	n	41	x	n
Cc1cc(C)c(NS(=O)(=O)c2ccc(NC(=O)c3cccs3)cc2)c(C)c1	n	x	n	n	26.4	x	n
O=C(CSCc1ccc(Cl)cc1)N1CCOCC1	n	n	n	n	n	n	x
Cc1cc(O)c(-c2n[nH]c3c2C(c2cccc(O)c2)N(Cc2cccnc2)C3=O)cc1Cl (stereo not given)	n	n	n	n	23.3	x	n
COC(=O)c1ccccc1NC(=O)NC1CCCC1	n	x	n	n	n	u	x
Cc1cc(Br)cc(C)c1OCC(=O)NNC(=O)CCC(=O)NCc1ccccc1	x	n	n	n	49.2	n	n
NS(=O)(=O)CCCc1ccccc1	n	n	n	n	n	n	x
Cc1ccc(C(=O)C=CNNC(=O)c2ccccc2)cc1	n	n	n	n	n	n	x
CC(Nc1nc(-c2ccncc2)nc2ccccc12)c1ccccc1 (stereo not given)	n	n	n	n	n	n	x
CC(=O)Nc1cccc(C(=O)N/N=C/c2ccc(F)cc2)c1	n	x	n	n	n	n	x
COc1ccc2nc(N(CCN(C)C)C(=O)c3ccc(C(=O)c4ccccc4)cc3)sc2c1	n	n	n	n	31.0	n	n
CCCCNC(=O)CC1S/C(=N/N=C/c2ccc(OC)cc2)NC1=O (stereo not given)	n	x	n	n	n	n	x
COc1ccc(S(=O)(=O)N2CCN(c3ccccc3OC)CC2)cc1	n	n	n	n	n	n	x
CN1/C(=C/C(=O)CSc2ccccc2C(=O)O)C(C)(C)c2ccccc21	n	n	n	n	19.2	n	n
COc1ccc(C(=O)n2cnc(N)n2)cc1	n	n	n	n	n	x	x
CNC[C@H]1OCCCC[C@H](C)Oc2ccc(NC(=O)C3CCCCC3)cc2C(=O)N([C@@H](C)CO)C[C@@H]1C	x	n	x	x	x	n	x
O=C(Nc1ccc(Cl)cc1)c1cnc(-c2ccccc2)nc1-c1ccccc1	n	n	n	n	21.5	x	n
Cc1ccc(-c2n[nH]c(=O)c3ccccc23)cc1S(=O)(=O)NCC1CCCO1 (stereo not given)	x	n	n	n	n	n	x
COc1ccc(NC(=O)/C=C/c2ccc(OC(F)F)cc2)cn1	n	n	n	n	n	n	x
O=C(Cn1nc(-c2ccco2)ccc1=O)Nc1cc(C(F)(F)F)ccc1Cl	n	n	n	n	n	n	x
COc1ccc(/C=C2\SC(=O)N(CC(=O)Nc3ccccc3O)C2=O)cc1OC	n	n	n	n	n	n	x
SMILES	CAL PDZ FP-1	Statin myotox sup	CAL PDZ FP-2	CDK5 inh	dFosB act-1	S100A4 inh HTS	dFosB act-2
O=C(O)c1cccc(C(=O)c2cccc3ccccc23)c1	n	x	n	n	n	n	x
CCCOC(=O)c1cccc(NC(=O)COc2ccc([N+](=O)[O-])cc2)c1	n	x	n	n	19.0	n	n
COc1cccc(NC(=O)CSc2nnc(NC(=O)C3CCC3)s2)c1	n	n	n	n	n	n	x
O=C(CCCCn1c(=O)[nH]c2ccccc2c1=O)NCCc1c[nH]c2ccccc12	x	n	n	n	n	n	x
Cc1ccc(Nc2nnc(SCc3nc4ccccc4c(=O)[nH]3)s2)cc1	n	n	n	n	43.2	n	n
Cc1cc(C)cc(NC(=O)C2CCN(S(=O)(=O)c3ccc4[nH]c(=O)ccc4c3)CC2)c1	n	n	n	n	46.3	n	n
O=C(Nc1ccc(Oc2ccc3c(c2)C(=O)N(c2ccc(O)cc2)C3=O)cc1)c1cccs1	n	n	n	n	61	x	n
CC(C)Oc1ccc(Cn2c(-c3ccco3)n[nH]c2=S)cc1	n	n	x	n	n	n	x
COc1cc(C(=O)NCc2ccc(S(N)(=O)=O)cc2)ccc1OCC(=O)Nc1cccc(C(F)(F)F)c1	n	n	n	n	16.6	n	n
O=C(N/N=C1/CC2C=CCC12)c1ccco1 (stereo not given)	x	x	n	n	n	x	x
O=C(COC(=O)c1ccco1)Nc1nc2c(F)c(F)c(F)cc2s1	n	n	n	n	n	n	x
COc1ccc(NC(=O)c2cn(C)c(=O)c3cc(OC)c(OC)cc23)c(OC)c1	n	n	n	n	19.7	n	n
NS(=O)(=O)c1ccc(CNC(=O)/C=C/c2cccc(Cl)c2)cc1	n	n	n	n	n	x	x
CCOC(=O)c1c(C)[nH]c(C)c1C(=O)CSc1nnc(-c2cc(OC)c(OC)c(OC)c2)o1	n	n	n	n	33.0	x	n
Cc1ccc(OCC(=O)NNC(=O)Nc2ccc(Cl)cc2)c(Br)c1	n	x	n	n	23.0	n	n
O=C(NCc1ccc(Cl)cc1)c1cc(=O)[nH]c2ccc(S(=O)(=O)N3CCOCC3)cc12	n	n	n	n	n	n	x
COc1ccc(-c2csc(NC(=S)NC(=O)c3ccc(S(=O)(=O)N(C)C)cc3)n2)cc1OC	n	x	n	n	28.6	n	n
CCCCOC(=O)CSc1nnc(-c2cc(OC)c(OC)c(OC)c2)o1	n	x	n	n	n	x	x
O=C(c1ccc(Cl)cc1)c1cnc(Nc2ccccc2Cl)s1	n	n	n	n	52.8	x	n
COc1ccc(N(CC(=O)Nc2ccc(Cl)cc2)S(=O)(=O)c2c(C)n[nH]c2C)cc1	n	n	n	n	n	n	x
CC(C)C(=O)Nc1cccc(NC(=S)NC(=O)c2ccc(Cl)cc2)c1	n	x	n	n	28	x	n
